This note sets out measurements from ChEMBL document CHEMBL1148290, “Synthesis of flexible sulfur-containing heteroarotinoids that induce apoptosis and reactive oxygen species with discrimination between malignant and benign cells” (2004).

What all share (assay type): functional
For test [1], the system named is SK-OV-3. Briefly: Efficacy is growth inhibition activity at 10 uM concentration relative to the maximum activity observed for 4-HPR with SK-OV-3 cell line. The method, boiled down:
(§1)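 Cells seeded at 1000 cells/well; next day retinoids added from DMSO stocks (DMSO ≤0.01% final; solvent-only controls) to final 1, 4, 7 and 10 μM, handled under subdued light. After 3 days, living cells quantitated by MTS/PMS reduction read at OD490 in linear range (0.1–0.6); triplicate wells averaged, percent growth inhibition calculated versus solvent controls.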

Test [2] has as its system OVCAR-3. Briefly: Efficacy is growth inhibition activity at 10 uM concentration relative to the maximum activity observed for 4-HPR with OVCAR-3 cell line. The method, boiled down:
as §1

Test [3] has as its system SK-OV-3. Briefly: Potency of compound was determined from ability to inhibit the growth of ovarian carcinoma SK-OV-3 cell line. In short, it runs like this: as §1
Test [4] relates to OVCAR-3. Briefly: Potency of compound was determined from ability to inhibit the growth of ovarian carcinoma OVCAR-3 cell line. In short, it runs like this: as §1
Test [5] relates to Caov-3 cell line. Briefly: Efficacy is growth inhibition activity at 10 uM concentration relative to the maximum activity observed for 4-HPR with Caov-3 cell line. In short, it runs like this:
as §1

In test [6] the test system is Caov-3 cell line. The test can be described thus: Potency of compound was determined from ability to inhibit the growth of ovarian carcinoma cell line Caov-3. In short, it runs like this: as §1

For the molecule `CCOC(=O)c1ccc(NC(=O)Nc2ccc3c(c2)C(C)(C)CC(C)(C)S3)cc1`, the Efficacy in test [1] is on record as 71.8%; in test [2], 160.4%; in test [5], 63.7%. The Potency in test [3] is 4.1 µM; in test [4], 3.9 µM; in test [6] it was 7 µM.
Regarding `Cc1cc2c(cc1/N=C(\S)Nc1ccc(S(N)(=O)=O)cc1)C(C)(C)CC(C)(C)S2`, the Efficacy in test [1] came to 67.7%; in test [2] it was 90%; in test [5] it was 30.3%. In addition, the Potency in test [3] worked out at 6.9 µM; in test [4] it was 4.4 µM; in test [6] it was 0.9 µM.
For `CCOC(=O)c1ccc(NC(=O)Nc2cc3c(cc2C)SC(C)(C)CC3(C)C)cc1`, the Efficacy is 75.7% in test [1], 107% in test [2] and 54.9% in test [5]. Further, the Potency in test [3] is 7.2 µM; in test [4], 4.7 µM; in test [6] it was 10.2 µM.
`CC1(C)CC(C)(C)c2cc(N/C(S)=N/c3ccc(S(N)(=O)=O)cc3)ccc2S1`: the values for the Efficacy in test [1], in test [2] and in test [5] were 50.5%, 74.1% and 16.7%, respectively. Further, the Potency in test [3] came out at 7.8 µM; in test [4], 4.4 µM; in test [6], 7 µM.
For `CCOC(=O)c1ccc(N/C(S)=N/c2ccc3c(c2)C(C)(C)CC(C)(C)S3)cc1`, the Efficacy in test [1] turned out to be 64.9%; in test [2] it was 133.8%; in test [5], 38.1%. Moreover, the Potency was found to be 3.9 µM in test [3], 3.9 µM in test [4] and 4.6 µM in test [6].
With `CCOC(=O)c1ccc(N/C(S)=N/c2cc3c(cc2C)SC(C)(C)CC3(C)C)cc1`, the values for the Efficacy in test [1], in test [2] and in test [5] were 85.4%, 114.4% and 37.4%, respectively. In addition, the Potency amounted to 4.4 µM in test [3], 4.4 µM in test [4] and 4 µM in test [6].
With `Cc1cc([N+](=O)[O-])ccc1/N=C(\S)Nc1ccc2c(c1)C(C)(C)CC(C)(C)S2`, the Efficacy in test [1] was determined as 78.4%; in test [2], 149.5%; in test [5], 52.1%. Moreover, the Potency is 3.9 µM in test [3], 3.7 µM in test [4] and 7.4 µM in test [6].
Consider `CC1=C(/C=C/C(C)=C/C=C/C(C)=C/C(=O)Nc2ccc(O)cc2)C(C)(C)CCC1` [FENRETINIDE], for which the Efficacy in test [1], in test [2] and in test [5] was 100% in each case. For the same molecule, the Potency came to 8.2 µM in test [3], 6.9 µM in test [4] and 3.7 µM in test [6].
On to `CC1(C)CC(C)(C)c2cc(NC(=S)Nc3ccc([N+](=O)[O-])cc3)ccc2S1` [SHETA-2], for which the Efficacy was found to be 69.1% in test [1], 155.2% in test [2] and 89.2% in test [5]. The figures for the Potency in test [3], in test [4] and in test [6] were 0.2 µM, 1 µM and 3.7 µM, respectively.
